Data on 40 compounds can be found in ChEMBL document CHEMBL1144746, “Structural simplification of bioactive natural products with multicomponent synthesis. 2. antiproliferative and antitubulin activities of pyrano[3,2-c]pyridones and pyrano[3,2-c]quinolones” (2008).

By GI50 is commonly meant the concentration giving 50% growth inhibition.

Structures are written as SMILES. Calls of active or inactive are those of the source. No cut-off for these calls is given here.

One test relates to HeLa. Briefly: Antiproliferative activity against human HeLa cells assessed as cell viability after 48 hrs by MTT assay. Type of test: functional. The essentials:
(§1)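 Cells plated at 2 × 10^4 cells/mL and allowed to adhere for 24 h, then exposed to compounds for 48 h. MTT reagent (5 mg/mL stock) added for 2 h, formazan dissolved in DMSO, OD read at 490 nm.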
On the technique in general: Tetrazolium assays rely on reduction of a dye to a coloured formazan, in cell work by metabolically active cells.

The test system of test [1] is Jurkat. Briefly: Induction of apoptosis in human Jurkat cells assessed as morphological changes after 2 hrs by light microscopy. Type of test: functional, cell-based. A digest of the protocol:
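Jurkat cells exposed to compound at 1 μM for 2 h, with 0.1% DMSO as control. Finger-like extensions and shriveling scored by light microscopy.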

For test [2], the system named is Jurkat. Briefly: Induction of apoptosis in human Jurkat cells assessed as oligonucleosomal DNA fragments at 1.5 uM after 36 hrs by DNA laddering assay. Type of test: functional, cell-based. A digest of the protocol:
(§2)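 About 1 × 10^6 Jurkat cells treated for 36 h. Cells lysed in Tris-HCl pH 8/EDTA/0.5% SDS/proteinase K at 55 °C for 60 min, then RNase at 55 °C for 60 min. Cleared lysate run on a 1.5% agarose gel with ethidium bromide at 80 V for about 1 h and viewed under UV.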

The test system of the next test is MCF7. Briefly: Antiproliferative activity against human MCF7 cells assessed as cell viability after 48 hrs by MTT assay. Type of test: functional. The following applies: MCF7, 48 h. A digest of the protocol:
as §1

Test [3] deals with Jurkat. Briefly: Induction of apoptosis in human Jurkat cells by annexin V/propidium iodide assay. Type of test: functional, cell-based. The following applies: TDE = time-dependent effect. The essentials:
(§3)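 Jurkat cells at 2 × 10^5 cells/mL exposed to compounds, with DMSO control. Exposure was 5 μM for 36 h, 1 μM for 12–60 h, or 48 h across a range of doses. Cells stained with Annexin-V-FITC/propidium iodide in HHB with CaCl2 for 20 min at 37 °C. Flow cytometry gives % Annexin-V-positive cells; four replicates, experiment repeated twice.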

Test [4] concerns Jurkat. Briefly: Cell cycle arrest in human Jurkat cells assessed as accumulation at G2/M phase at 1 uM after 24 hrs by flow cytometry. Type of test: functional. A digest of the protocol:
(§4)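 Cells stained with Vybrant DyeCycle Orange in HHB (1 μL dye per mL) for 30 min at 37 °C in the dark, then analysed by flow cytometry. % relative DNA content ± SD, two independent experiments each in triplicate.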
A general note: A flow cytometer gives signals particle by particle.

Test [5] has as its system Jurkat. Briefly: Cell cycle arrest in human Jurkat cells assessed as accumulation at S phase at 1 uM after 24 hrs by flow cytometry. Type of test: functional. The essentials: as §4
Test [6] is filed under the species Bos taurus. Briefly: Inhibition of bovine tubulin polymerization at 25 uM. The essentials:
(§5)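 Purified bovine tubulin incubated at 37 °C in buffer with 10% glycerol and 1 mM GTP, each agent in a separate run against a 0.05% DMSO control. Polymerization followed kinetically by fluorescence increase on a plate reader.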

The test system of test [7] is Jurkat. Briefly: Induction of apoptosis in human Jurkat cells at 100 nM by annexin V/propidium iodide assay.
Test [8] has as its system Jurkat. Briefly: Cell cycle arrest in human Jurkat cells assessed as accumulation at G0/G1 phase at 1 uM after 24 hrs by flow cytometry. Type of test: functional. A digest of the protocol:
as §4

Test [9] relates to Jurkat. Briefly: Induction of apoptosis in human Jurkat cells at 5 uM by annexin V/propidium iodide assay. Type of test: functional, cell-based. The essentials: as §3
The test system of test [10] is Jurkat. Briefly: Induction of apoptosis in human Jurkat cells assessed as oligonucleosomal DNA fragments at 0.4 uM after 36 hrs by DNA laddering assay. Type of test: functional, cell-based. A digest of the protocol:
as §2

The species entered for test [11] is Bos taurus. Briefly: Induction of bovine tubulin polymerization at 3 uM relative to control. The essentials: as §5

Consider `COc1cc(C2C(C#N)=C(N)Oc3c2c(=O)n(C)c2ccccc32)cc(Br)c1O` (stereo not given), for which the concentration for 50% growth inhibition (GI50) came to 47 nM in the test on HeLa and 390 nM in the test with MCF7. For the same compound, the result in the test with Jurkat [1], in the test with Jurkat [2], in the test filed under Bos taurus [6] and in the test on Jurkat [7] was Active. The Activity result is “tde” in the test on Jurkat [3], 47% in the test with Jurkat [4], 22% in the test with Jurkat [5] and 27% with Jurkat [8].
In the case of `Cc1cc2c(c(=O)n1C)C(c1cccc([N+](=O)[O-])c1)C(C#N)=C(N)O2` (stereo not given), the GI50 with HeLa was determined as 35000 nM.
As to `COc1cc(C2C(C#N)=C(N)Oc3cc(C)n(C)c(=O)c32)cc(Br)c1OC(C)=O` (stereo not given), in the test with HeLa, the GI50 stood at 3500 nM. Moreover, the outcome in the test on Jurkat [9] was Active.
As to `Cn1c(=O)c2c(c3ccccc31)OC(N)=C(C#N)C2c1c(Cl)cccc1Cl` (stereo not given), the GI50 is over 50000 nM with HeLa and 36000 nM in the test with MCF7.
For the compound `COc1cc(C2C(C#N)=C(N)Oc3cc(C)n(C)c(=O)c32)cc(OC)c1OC` (stereo not given), the GI50 in the test with HeLa amounted to 43300 nM.
On to `Cn1c(=O)c2c(c3ccccc31)OC(N)=C(C#N)C2c1cccc(Br)c1` (stereo not given), for which the GI50 came out at 740 nM in the test on HeLa and 3 nM with MCF7.
For `Cc1cc2c(c(=O)n1C)C(c1ccc(Cl)c(Cl)c1)C(C#N)=C(N)O2` (stereo not given), in the test on HeLa, the GI50 amounted to 18300 nM. Further, the result in the test with Jurkat [9] was inactive.
`Cc1cc2c(c(=O)o1)C(c1cccc(Br)c1)C(C#N)=C(N)O2` (stereo not given): the GI50 in the test on HeLa is over 100000 nM.
With `COc1ccc(C2C(C#N)=C(N)Oc3c2c(=O)n(C)c2ccccc32)cc1O` (stereo not given), the GI50 in the test with HeLa and with MCF7 was over 50000 nM in each case.
On to `Cn1c(=O)c2c(c3ccccc31)OC(N)=C(C#N)C2c1cccc(Cl)c1Cl` (stereo not given), for which the figures for the GI50 in the test with HeLa and in the test on MCF7 were 1800 nM and over 50000 nM, respectively.
With `COc1cc(C2C(C#N)=C(N)Oc3cc(C)n(C)c(=O)c32)cc(Br)c1O` (stereo not given), in the test with HeLa, the GI50 is 2700 nM. For the same compound, the outcome with Jurkat [9] was Active.
For the compound `COc1cc(C2C(C#N)=C(N)Oc3c2c(=O)n(C)c2ccccc32)cc(Br)c1OC` (stereo not given), the 50% growth inhibitory concentration (GI50) worked out at 14 nM in the test with HeLa and 380 nM in the test with MCF7. Besides, the outcome in the test on Jurkat [1], in the test on Jurkat [2] and in the test listed under Bos taurus [6] was Active. Also, the Activity with Jurkat [4] was determined as 49%; in the test with Jurkat [5] it was 28%; in the test on Jurkat [8], 20%.
For the compound `COc1cc(C2C(C#N)=C(N)Oc3c2c(=O)n(C)c2ccccc32)cc(Br)c1OC(C)=O` (stereo not given), the GI50 in the test with HeLa was found to be 180 nM; with MCF7 it was 25 nM.
For `CCOc1c(Br)cc(C2C(C#N)=C(N)Oc3cc(C)n(C)c(=O)c32)cc1OC` (stereo not given), in the test with HeLa, the GI50 amounted to 1100 nM. The outcome with Jurkat [9] was Active.
For the compound `Cn1c(=O)c2c(c3ccccc31)OC(N)=C(C#N)C2c1ccco1` (stereo not given), the GI50 in the test with HeLa was 22000 nM; in the test on MCF7, 35000 nM.
For `Cc1cc2c(c(=O)n1C)C(c1cccc(Br)c1)C(C#N)=C(N)O2` (stereo not given), the GI50 with HeLa came to 6500 nM. Further, in the test on Jurkat [9], the outcome was Active.
For `Cc1cc2c(c(=O)n1C)C(c1ccc(C(C)C)cc1)C(C#N)=C(N)O2` (stereo not given) the same measures were over 100000 nM and “inactive”.
As to `COc1ccc(C2C(C#N)=C(N)Oc3c2c(=O)n(C)c2ccccc32)cc1Br` (stereo not given), the GI50 stood at 410 nM in the test on HeLa and 500 nM with MCF7.
Taken in the same sequence, the figures for `Cn1c(=O)c2c(c3ccccc31)OC(N)=C(C#N)C2c1ccncc1` (stereo not given) were over 50000 nM and 32000 nM.
For `Cn1c(=O)c2c(c3ccccc31)OC(N)=C(C#N)C2c1cncc(Br)c1` (stereo not given), the GI50 in the test on HeLa was found to be 13 nM; with MCF7, 15 nM.
For `COc1cc(C2C(C#N)=C(N)Oc3c2c(=O)n(C)c2ccccc32)ccc1O` (stereo not given) the same measures were 630 nM and 500 nM.
For `COc1cc(C2C(C#N)=C(N)Oc3c2c(=O)n(C)c2ccccc32)cc(OC)c1OC` (stereo not given) the same measures were 240 nM and 1000 nM.
Turning to `COc1cc(C2C(C#N)=C(N)Oc3cc(C)n(C)c(=O)c32)cc(Br)c1OC` (stereo not given), the GI50 in the test on HeLa was 580 nM. Also, the result in the test with Jurkat [9] was Active.
On to `Cn1c(=O)c2c(c3ccccc31)OC(N)=C(C#N)C2c1ccc(F)c(Br)c1` (stereo not given), for which the values for the GI50 in the test on HeLa and in the test on MCF7 were 270 nM and 810 nM, respectively.
For the compound `Cn1c(=O)c2c(c3ccccc31)OC(N)=C(C#N)C2c1ccccc1[N+](=O)[O-]` (stereo not given), the GI50 amounted to 5000 nM in the test on HeLa and 3500 nM with MCF7.
For `Cn1c(=O)c2c(c3ccccc31)OC(N)=C(C#N)C2c1cccnc1` (stereo not given) the same measures were 2000 nM and over 50000 nM.
For `Cc1ccc(C2C(C#N)=C(N)Oc3c2c(=O)n(C)c2ccccc32)o1` (stereo not given) the same measures were 3900 nM and 5100 nM.
As for `Cn1c(=O)c2c(c3ccccc31)OC(N)=C(C#N)C2c1cc(Br)cc(Br)c1` (stereo not given), the GI50 in the test on HeLa stood at 77 nM; with MCF7, 75 nM.
Consider `Cc1cc2c(c(=O)n1C)C(c1ccc(F)c(Br)c1)C(C#N)=C(N)O2` (stereo not given), for which the GI50 in the test with HeLa was 6400 nM. In addition, the result with Jurkat [9] was Active.
For the compound `Cn1c(=O)c2c(c3ccccc31)OC(N)=C(C#N)C2c1ccccc1` (stereo not given), the results for the GI50 with HeLa and in the test on MCF7 were 390 nM and 3380 nM, respectively.
Taken in the same sequence, the figures for `Cn1c(=O)c2c(c3ccccc31)OC(N)=C(C#N)C2c1cccc([N+](=O)[O-])c1` (stereo not given) were 320 nM and 1100 nM.
Taken in the same sequence, the figures for `Cn1c(=O)c2c(c3ccccc31)OC(N)=C(C#N)C2c1cccc(Cl)c1` (stereo not given) were 150 nM and 2200 nM.
As for `COc1cc([C@@H]2c3cc4c(cc3[C@H](O)[C@H]3COC(=O)[C@H]23)OCO4)cc(OC)c1OC`, in the test filed under Bos taurus [6], the result was Active.
With `Cn1c(=O)c2c(c3ccccc31)OC(N)=C(C#N)C2c1cccc(F)c1` (stereo not given), the results for the GI50 in the test with HeLa and in the test with MCF7 were 300 nM and 1000 nM, respectively.
For `COc1cc(C2C(C#N)=C(N)Oc3c2c(=O)n(C)c2ccccc32)cc([N+](=O)[O-])c1O` (stereo not given) the same measures were 630 nM and 710 nM.
For `Cn1c(=O)c2c(c3ccccc31)OC(N)=C(C#N)C2c1ccc(Cl)c(Cl)c1` (stereo not given) the same measures were 300 nM and 2500 nM.
Turning to `COc1ccc(CCn2c(C)cc3c(c2=O)C(c2cc(OC)c(OC)c(OC)c2)C(C#N)=C(N)O3)cc1OC` (stereo not given), in the test with HeLa, the 50% growth inhibitory concentration (GI50) amounted to 22700 nM. The result in the test on Jurkat [9] was inactive.
Regarding `CC(=O)O[C@H]1C(=O)[C@@]2(C)[C@H]([C@H](OC(=O)c3ccccc3)[C@]3(O)C[C@H](OC(=O)[C@H](O)[C@@H](NC(=O)c4ccccc4)c4ccccc4)C(C)=C1C3(C)C)[C@]1(OC(C)=O)CO[C@@H]1C[C@@H]2O`, the outcome in the test with Jurkat [10] and in the test listed under Bos taurus [11] was Active.
As for `Cc1cc2c(c(=O)n1C)C(c1ccc(N(C)C)c(Br)c1)C(C#N)=C(N)O2` (stereo not given), the GI50 in the test on HeLa came out at 330 nM. Further, the outcome with Jurkat [9] was Active.
Regarding `Cn1c(=O)c2c(c3ccccc31)OC(N)=C(C#N)C2c1cc(Br)c(O)c(Br)c1` (stereo not given), the GI50 in the test on HeLa was 270 nM; with MCF7, 430 nM.
